Screening data: PubChem, several laboratories
PfM18AAP inh: blocks P. falciparum M18 aspartyl aminopeptidase. recombinant PfM18AAP, H-Glu-NHMec fluorogenic cleavage. inhibition, % at 7.35 µM. 290,000 tested, 1.2% active;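 active = inhibition above the campaign mean inhibition over all tested compounds plus 3 SD, cut at about 28% in these data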
HDAC3 inhib: human HDAC3 inhibition; recombinant HDAC3, fluorogenic peptide/trypsin coupled, fluorescence; inhibition, % at 8.3 µM; 320,000 tested, 0.15% active; in the data active = inhibition above about 26%, passing the limit was not always enough; inconclusive = no clear call, values can overlap the other calls
GAA850 FXN act: frataxin GAA850 promoter activation | HEK293 lucGAA850 FXN promoter luciferase reporter, 24 h; percent of 10 µM SAHA response | AID 540364 | 360,000 tested, 0.56% active | activation, % at 6 µM;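 active = activation above the average of all compounds screened plus 3 SD, cutoff fixed separately per campaign, cut at about 7.5% in these data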
AHR act: activates the human aryl hydrocarbon receptor. P35869. AHR-responsive luciferase reporter cells, luminescence. activation, % at 5 µM. 320,000 tested, 2.5% active. AID 2796; in the data active = activation above about 47%
CTSL1 counter: counter-screen for PFM18AAP inhibitors: inhibitors of F. hepatica cathepsin L1. recombinant F. hepatica cathepsin L1, Z-Leu-Arg-MCA fluorescence. inhibition, % at 5.96 µM. 300,000 tested, 0.49% active;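 active = inhibition above the mean of all tested compounds plus 3 SD, set per screening campaign, cut at about 17% in these data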
SENP1 inh: SENP1 (human) catalytic domain inhibition; AID 624204; Q9P0U3; 360,000 tested, 0.21% active; recombinant SENP1 catalytic domain, CyPet-SUMO1-YPet FRET cleavage; inhibition, % at 10 µM;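 active = inhibition at least 30% at 10 µM, raw YFP signal under a set limit, fluorescence ratio 0.5 to 1.5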
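material = recombinant human SENP1 catalytic domain, His6-tagged | quantity = 20 pM enzyme | reagent = 25 nM SUMO1 FRET substrate | compound dosing = 10 µM single point, 0.5% DMSO | timing = 50 min enzyme reaction, room temperature, light-protected | detection = FRET, CFP and YFP emission | control set = no-enzyme low, enzyme-DMSO high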
Hits are given with their value; 0 = inactive; ? = inconclusive; - = no result given. In the library only some 4.2% were active in any assay of this set; here they are far more common.

SMILES	PfM18AAP inh	HDAC3 inhib	GAA850 FXN act	AHR act	CTSL1 counter	SENP1 inh
CCOC(=O)N1CCC2(CC1)CC(=O)c1c(ccc3oc(C(=O)O)c(C)c13)O2	0	0	0	0	0	0
Cc1ccc(C(=O)Nc2oc(-c3ccccc3)cc2C#N)cc1	0	0	0	56.5	0	0
CCCC(NC(=O)CCl)c1ccccc1 (stereo unspecified)	0	0	0	0	22.3	0
CCCOC(=O)Cn1cnc2scc(-c3ccc(OC)cc3)c2c1=O	0	0	0	0	0	0
Cc1cc(NC(=O)Nc2cc(Cl)ccc2C)no1	0	0	0	0	0	0
CC(=O)c1cc2c(cc1NC(=O)C1CN(C(C)=O)c3ccccc3O1)OCO2 (stereo unspecified)	-	0	0	52.6	-	0
O=C(CCN1C(=O)C2CC=CCC2C1=O)Nc1cccc(Cl)c1 (stereo unspecified)	0	0	0	0	0	0
COc1ccc(C(=O)COC(=O)CCc2ccccc2)cc1	29.6	0	0	0	0	0
C#CCOCCOCCOCCNc1nc(N2CCN(C(=O)CCCCCCCCCCNC(=O)[C@H](CCCN=C(N)N)n3cc(C[C@@H](C)CC)nn3)CC2)nc(N2CCN(C(=O)CCCCCCCCCCNC(=O)[C@@H]([C@H](C)CC)n3cc(CCCCCN)nn3)CC2)n1	-	32.6	-	0	0	-
Cc1ccc(/C=C2\SC(=S)N(C3CCS(=O)(=O)C3)C2=O)o1 (stereo unspecified)	0	0	0	0	0	0
CCOC(=O)c1cccc(NC(=O)c2ccc(-n3cnnn3)cc2)c1	-	0	0	0	-	0
CC(=O)C1=C(C)NC(SCC(=O)c2ccc(Cl)c(Cl)c2)=C(C#N)C1c1ccco1 (stereo unspecified)	0	0	0	0	0	0
O=C(c1ccccc1)n1nnc2ccccc21	0	96.2	0	0	0	0
O=C(/C=C/c1cccc(Cl)c1)Nc1ncccn1	0	-	0	64.1	0	0
COc1ccc(-c2csc(NNC3=NCCCCC3)n2)cc1	0	0	-	0	0	-
O=C(Cn1nc(C(=O)O)c2ccccc2c1=O)Nc1cc(S(=O)(=O)N2CCCCC2)ccc1Cl	-	0	0	0	-	0
COc1cccc(-c2c(-c3cc(OC)cc(OC)c3)n(C)c3ccc(-c4cccc5[nH]ccc45)cc23)c1	-	0	0	0	-	0
Cc1cccc2c1[nH]c1nc(N/N=C\c3ccco3)nnc12	0	0	-	79.2	0	-
CCN(Cc1ccncc1)C(=O)C1CCC(=O)N(Cc2ccc(Cl)cc2)C1 (stereo unspecified)	0	0	0	0	0	0
Oc1ccc(N=Cc2ccc(O)c(O)c2)cc1	46	0	0	0	46	0
COc1cccc(/C=N/NC(=O)CCn2c3ccccc3c3ccccc32)c1	0	0	0	73	0	0
Fc1cccc(/C=N/Nc2nncc3ccccc23)c1	0	0	0	55	0	0
Clc1ccc(C2=Nn3c(nnc3-c3n[nH]c4c3CCC4)SC2)cc1	0	0	0	49	0	0
COC(=O)C[C@@H]1CC[C@H](NC(=O)Nc2cccc(F)c2)[C@@H](CO)O1	-	-	-	-	-	0
Cc1ccc(NC(=S)N/N=C2\CC(C)(C)Oc3ccc(O)cc32)cc1	0	0	0	70	0	0
SMILES	PfM18AAP inh	HDAC3 inhib	GAA850 FXN act	AHR act	CTSL1 counter	SENP1 inh
Brc1ccc(-c2nc(N/N=C/c3cccnc3)c3ccccc3n2)cc1	0	0	0	0	0	0
N#C/C(N=Nc1ccccc1O)=N\Nc1ccccc1O	-	0	0	0	33.6	33.2
NS(=O)(=O)c1ccc(Oc2ccc(S(N)(=O)=O)cc2)cc1	0	0	0	0	17	0
Cc1ccc2nsnc2c1NS(=O)(=O)c1c(C)ccc2nsnc12	0	0	0	0	0	0
N#CC1=C(N)Oc2cc(N)ccc2C1c1cccc(F)c1 (stereo unspecified)	0	0	0	0	0	0
Cc1cccc(NCc2nc3ccccc3n2C)c1	0	-	0	47.2	0	0
Clc1ccc(/C=N\Nc2ccccc2)cc1	0	0	0	0	0	0
CCC(=O)Nc1cc(ON=C(C)C)cc([N+](=O)[O-])c1	0	0	0	0	0	0
Cc1cccc(NC2=C/C(=N/S(=O)(=O)c3cccs3)c3ccccc3C2=O)c1	0	0	0	0	53.9	0
CCOc1ncccc1C(=O)OCC(=O)NC1CCCCCC1	-	-	0	-	-	0
O=C1c2ccc(Oc3cccc([N+](=O)[O-])c3)cc2C(=O)N1c1ccccn1	0	0	0	0	0	0
CSc1ccccc1C(=O)NCc1ccc(F)cc1	0	0	0	0	32	0
COc1ccc(C)cc1NC(=O)c1ccc(OC(F)F)cc1	0	0	0	69.9	0	0
COc1cc(/C=C2/CCC/C(=C\c3cc(O)c(OC)c(Cl)c3)C2=O)cc(Cl)c1O	0	0	0	0	0	0
O=C(COc1ccccc1[N+](=O)[O-])N(Cc1ccco1)C1CCS(=O)(=O)C1 (stereo unspecified)	0	0	0	0	25	0
O=C(Nc1ccon1)c1csc2c1CCCC2	0	0	0	0	0	0
Cc1nnc(NC(=O)CSc2nnc(-c3ccco3)o2)s1	29.4	0	0	0	0	0
COc1ccc(-c2cc(C(=O)N/N=C/c3ccc4c(c3)OCO4)c3ccccc3n2)c(OC)c1	0	0	0	49	0	0
COc1ccc(/C=C/C(=O)NCc2cccnc2)cc1	0	0	0	0	0	0
COc1cc(/C=N/n2c(-c3ccc4c(c3)NC(=O)CO4)csc2=Nc2cccc(C)c2)ccc1O	0	0	0	0	0	0
CC(C(=O)N(C)C1CCS(=O)(=O)C1)N1C(=O)/C(=C/c2ccco2)SC1=S (stereo unspecified)	31.1	0	0	0	0	0
CC(C)CN(C(=O)c1cccc(S(=O)(=O)N2CCN(c3ccc(F)cc3)CC2)c1)C1CCS(=O)(=O)C1 (stereo unspecified)	-	0	0	0	0	0
CC(O)(c1cccc(F)c1)c1nc(-c2cc(F)cc(F)c2)cs1 (stereo unspecified)	-	-	0	-	-	0
COC(C/C=C/C(=O)[C@H](C)OCc1ccccc1)OC	-	0	0	0	0	0
CCn1nc(NC(=O)c2ccccn2)c2cc3cc(C)ccc3nc21	0	0	0	71.4	0	0
SMILES	PfM18AAP inh	HDAC3 inhib	GAA850 FXN act	AHR act	CTSL1 counter	SENP1 inh
COc1ccccc1C(=O)N/N=C/c1ccc2c(c1)OCO2	0	0	0	50	0	0
O=[N+]([O-])c1cccc2nc(-c3ccccc3)c(-c3ccccc3)nc12	0	0	0	0	0	0
CC1=C(CC(=O)c2ccccc2)C(=O)c2ccccc2C1=O	0	0	0	48	0	0
COc1ccc(-c2nsc3c(N4CCN(C(=O)c5ccco5)CC4)ncnc23)cc1	0	0	0	0	0	0
COc1cccc(CNC(=O)[C@@H]2CCCN2C(=O)[C@H]2CCCCN2C(=O)c2c(F)cccc2F)c1	-	-	-	-	-	0
CCOC(=O)CCC(=O)Nc1ccc(S(=O)(=O)Nc2cc(OC)nc(OC)n2)cc1	0	0	0	0	0	0
CCCNC(=O)Cn1c(=O)oc2cc(S(=O)(=O)N3CCCC3)ccc21	0	0	0	0	0	0
